Each block holds one compound with its values, some of them ahead of it.
Assays:
[1] = system: acetylated α-tubulin (AcTub) in QBI293 cells; experiment: QBI293 cell AcTub; type: cell-based; settings: for activity in AcTub assay: 1 μM; for increase of cellular AcTub (words, Figure 2): compared with 1
Procedure, shortened: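 QBI293 cells are an HEK293 derivative. Tubulin acetylation, which occurs on polymerized tubulin, serves as the cellular read-out of MT stabilization. Test compounds were run at 0.1 or 1 μM. AcTub was expressed relative to vehicle-treated cells and to a 0.1 μM reference MT-stabilizer positive control. Significance was assessed by two-tailed t-test.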

[2] = system: acetylated α-tubulin (AcTub) in QBI293 cells; settings: 50–500 nM concentrations ref 8; cited from earlier work
[3] = system: AcTub levels in brain homogenates; settings: single ip injection 1–6 mg/kg, mice ref 4; cited from earlier work
Pgp transporter = settings: cited from earlier work
QBI293 cells = experiment: AcTub immunofluorescence of QBI293 cells; type: cell-based; settings: 4 h incubation; 2 at 100 nM, colchicine at 1 μM
human Pgp = human Pgp (Homo sapiens, UniProt P08183); experiment: Pgp-interaction assay; type: cell-based; settings: NCI/ADR-RES cells
Sequence of human Pgp (P08183 whole entry): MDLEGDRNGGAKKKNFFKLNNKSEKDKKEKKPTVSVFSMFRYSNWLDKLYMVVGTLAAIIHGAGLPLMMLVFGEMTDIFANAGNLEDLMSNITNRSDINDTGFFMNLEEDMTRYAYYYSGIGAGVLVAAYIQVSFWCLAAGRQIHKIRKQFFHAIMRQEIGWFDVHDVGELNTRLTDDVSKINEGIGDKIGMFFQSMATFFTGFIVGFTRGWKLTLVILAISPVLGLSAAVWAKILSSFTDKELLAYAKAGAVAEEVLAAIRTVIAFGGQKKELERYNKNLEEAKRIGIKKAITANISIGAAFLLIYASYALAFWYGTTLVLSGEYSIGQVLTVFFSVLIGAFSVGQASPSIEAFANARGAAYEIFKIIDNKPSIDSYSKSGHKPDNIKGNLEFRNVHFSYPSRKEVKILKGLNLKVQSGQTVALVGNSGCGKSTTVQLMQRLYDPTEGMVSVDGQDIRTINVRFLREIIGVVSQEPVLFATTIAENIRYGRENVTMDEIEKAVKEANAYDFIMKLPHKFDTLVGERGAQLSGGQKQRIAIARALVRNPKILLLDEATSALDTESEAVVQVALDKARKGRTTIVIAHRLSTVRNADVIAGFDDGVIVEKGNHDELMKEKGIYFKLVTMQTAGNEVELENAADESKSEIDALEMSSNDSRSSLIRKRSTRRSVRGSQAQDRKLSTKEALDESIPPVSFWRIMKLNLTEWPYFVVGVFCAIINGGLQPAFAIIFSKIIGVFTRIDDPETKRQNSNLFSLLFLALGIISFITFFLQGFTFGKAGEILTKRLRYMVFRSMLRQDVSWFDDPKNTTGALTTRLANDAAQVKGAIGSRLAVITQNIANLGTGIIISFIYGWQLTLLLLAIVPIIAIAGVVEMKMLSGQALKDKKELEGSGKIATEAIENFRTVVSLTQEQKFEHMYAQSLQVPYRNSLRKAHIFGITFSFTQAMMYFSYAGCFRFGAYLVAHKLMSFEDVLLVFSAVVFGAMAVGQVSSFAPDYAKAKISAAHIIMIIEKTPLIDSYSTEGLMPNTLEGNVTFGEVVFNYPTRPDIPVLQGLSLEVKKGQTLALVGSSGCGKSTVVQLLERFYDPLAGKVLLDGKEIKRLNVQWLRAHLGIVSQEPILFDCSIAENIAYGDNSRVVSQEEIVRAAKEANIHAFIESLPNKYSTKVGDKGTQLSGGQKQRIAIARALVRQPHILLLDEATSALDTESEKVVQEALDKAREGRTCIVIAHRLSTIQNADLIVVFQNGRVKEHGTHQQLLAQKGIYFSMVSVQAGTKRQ

[4] = 16 h brain and plasma PK study after ip dosing; type: in vivo, CD1 mice; settings: for brain penetration / BBB permeability: mouse, ip dosing; for half-life: CD1, mouse, ip, 5 mg/kg
Procedure, shortened: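 2-month-old CD1 mice (20 g average). Plasma from EDTA-collected blood spun 4500g, 10 min, 4 °C; brain hemispheres sonicated in 10 mM ammonium acetate pH 5.7 (1:2 w/v). Acetonitrile-precipitated supernatants quantified by LC–MS/MS (positive ESI, MRM) against spiked-matrix standards 0.005–5 μM.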

β-tubulin = β-tubulin ref 28; cited from earlier work
[5] = system: Pgp-expressing cancer cell lines; settings: cited from earlier work
[6] = Unbound fraction in brain homogenate by equilibrium dialysis; type: in vitro ADME; settings: ratio of brain Fu values
[7] = Brain and plasma levels 2 h after oral administration; type: in vivo, mice; settings: 2 h after oral administration of 10 mg/kg
Procedure, shortened: (§1)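 Dosing in 2-month-old CD1 mice (20 g average). Brain hemispheres homogenized by sonication in 10 mM ammonium acetate pH 5.7 (1:2 w/v); plasma from EDTA blood centrifuged 4500g, 10 min, 4 °C. Samples precipitated with acetonitrile, spun 15 000g, then analysed by UPLC–MS/MS with positive ESI and MRM. Quantified against brain- and plasma-matrix standard curves spanning 0.005–5 μM.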

[8] = system: AcTub levels in brain homogenates; experiment: Brain pharmacodynamic effect: AcTub levels in brain homogenates; type: in vivo, WT mice; settings: 1 mg/kg daily ip for 4 or 6 days, n = 3
tau transgenic (Tg) mice = settings: tau Tg mice with brain stem and spinal cord tau pathology ref 5; cited from earlier work
[9] = Brain and plasma compound concentration 1 h after ip injection; type: in vivo, CD1 mice; settings: 1 h after ip injection of 5 mg/kg, mouse
Procedure, shortened: as §1

Compound: 5-(4-Chlorophenyl)-6-methyl-4-(2,4,6-trifluorophenyl)pyridazin-3(2H)-one [Compound 6, reference compound]
activity in AcTub assay [1]: essentially inactive
AcTub fold-change relative to vehicle control ([1]; compound at 1 μM): 1.5 ± 0.8^ns fold-change

Compound: C/C1=C/C[C@@H](/C(C)=C/c2csc(C)n2)OC(=O)C[C@H](O)C(C)(C)C(=O)[C@H](C)[C@@H](O)[C@@H](C)CCC1 [Compound 1, epothilone D]
elevation of AcTub levels in cells [2]: significant elevation
elevation in AcTub levels in brain homogenates [3]: significant elevation
Pgp transporter inhibition (Pgp transporter): inhibitor of the Pgp transporter

brain penetration / BBB permeability [4]: negligible brain penetration
Compound: CNCCCOc1cc(F)c(-c2c(Cl)nc3ncnn3c2N[C@@H](C)C(F)(F)F)c(F)c1 [Compound 2, (S)-5-Chloro-6-(2,6-difluoro-4-(3-(methylamino)propoxy)phenyl)-N-(1,1,1-trifluoropropan-2-yl)[1,2,4]triazolo[1,5-a]pyrimidin-7-amine]
increase of cellular AcTub (words, Figure 2) [1]: significant increase
AcTub staining by immunofluorescence (QBI293 cells): large increase in AcTub-positive structures
effect on Pgp function (calcein-AM transport) (human Pgp): did not interfere appreciably with Pgp function
competition for the taxane/epothilone binding site (β-tubulin): not to compete
effect on vinblastine binding (β-tubulin): did affect vinblastine binding
activity against Pgp-expressing cancer cell lines [5]: active

Compound: Cc1nnc(Cl)c(-c2c(F)cc(F)cc2F)c1-c1ccc(Cl)s1 [Compound 7, 3-Chloro-5-(5-chlorothiophen-2-yl)-6-methyl-4-(2,4,6-trifluorophenyl)pyridazine, reference compound]
activity in AcTub assay [1]: essentially inactive

Compound: C[C@H](Nc1c(-c2c(F)cc(OCCCN(C)C)cc2F)c(Cl)nc2ncnn12)C(F)(F)F [Compound 9, (S)-5-Chloro-6-(4-(3-(dimethylamino)propoxy)-2,6-difluorophenyl)-N-(1,1,1-trifluoropropan-2-yl)[1,2,4]triazolo[1,5-a]pyrimidin-7-amine]
increase of cellular AcTub (words, Figure 2) [1]: large increase
AcTub fold-change relative to vehicle control (numbers in parentheses) ([1]; compound at 0.1 μM): (2.0 ± 1.4) fold-change
effect on Pgp function (calcein-AM transport) (human Pgp): did not interfere appreciably with Pgp function
half-life ([4]; brain): > 2 h
half-life ([4]; plasma): > 2 h
brain penetration / BBB permeability [4]: relatively limited
brain Fu value of 9 relative to 20 [6]: ~3 fold
brain and plasma levels after oral dosing [7]: micromolar levels
PD response: AcTub level in brain [8]: significant PD response

brain penetration / BBB permeability [4]: can readily partition across the BBB
brain and plasma levels after oral dosing [7]: micromolar levels
Compound: C[C@H](Nc1nc(-c2cnccn2)nc(Cl)c1-c1c(F)cc(F)cc1F)C(F)(F)F [Compound 20, (S)-6-Chloro-2-(pyrazin-2-yl)-5-(2,4,6-trifluorophenyl)-N-(1,1,1-trifluoropropan-2-yl)pyrimidin-4-amine]
increase of cellular AcTub (words, Figure 2) [1]: large increase
effect on Pgp function (calcein-AM transport) (human Pgp): did not interfere appreciably with Pgp function
PD response: AcTub level in brain [8]: significant PD response

Compound: CC(C)Nc1c(-c2c(F)cc(F)cc2F)c(Cl)nc2nccnc12 [Compound 37, 6-Chloro-N-isopropyl-7-(2,4,6-trifluorophenyl)pyrido[2,3-b]pyrazin-8-amine]
activity in AcTub assay [1]: essentially inactive

Compound: COc1cc2c(c(OC)c1OC)-c1ccc(OC)c(=O)cc1[C@@H](NC(C)=O)CC2 [colchicine]
AcTub staining by immunofluorescence (QBI293 cells): significant loss of AcTub staining

Compound: CC(=O)O[C@H]1C(=O)[C@@]2(C)[C@H]([C@H](OC(=O)c3ccccc3)[C@]3(O)C[C@H](OC(=O)[C@H](O)[C@@H](NC(=O)c4ccccc4)c4ccccc4)C(C)=C1C3(C)C)[C@]1(OC(C)=O)CO[C@@H]1C[C@@H]2O [paclitaxel]
effect on neurodegenerative phenotype of tau Tg mice (tau transgenic (Tg) mice): improve the neurodegenerative phenotype

B/P (brain-to-plasma ratio) [9]: 0.12 ± 0.03
brain concentration [9]: 170 ± 10 nM
plasma concentration [9]: 1500 ± 500 nM
Compound: (S)-N-(3-(4-(5-Chloro-7-((1,1,1-trifluoropropan-2-yl)amino)[1,2,4]triazolo[1,5-a]pyrimidin-6-yl)-3,5-difluorophenoxy)propyl)pivalamide [Compound 16]
AcTub fold-change relative to vehicle control ([1]; compound at 1 μM): 2.4 ± 0.9 fold-change
AcTub fold-change relative to 0.1 μM 2 ([1]; compound at 1 μM, relative to positive control 0.1 μM 2): 0.7 ± 0.1 fold-change
